Compounds with a hit are over-represented: about 3.7% of the library has one in this group of screens.
Kir21 block: blocks the mouse Kir2.1 inward-rectifier potassium channel; 0.85% of 310,000 active; B-score at 10 µM; AID 1672; P35561; HEK293-Kir2.1, FluxOR thallium flux fluorescence; hits give low values;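 active = fluorescence ratio B-score at or below minus 3 SD of library scores, with starting-brightness B-score within 2 SD, cut at about -4.2 in these data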;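 also: channel flux triggered by added potassium and thallium sulfate stimulus; B-score of peak minus minimum fluorescence over baseline after thallium stimulus; more negative B-score means stronger Kir2.1 block with less thallium influx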
Target sequence (P35561 whole entry, looked up): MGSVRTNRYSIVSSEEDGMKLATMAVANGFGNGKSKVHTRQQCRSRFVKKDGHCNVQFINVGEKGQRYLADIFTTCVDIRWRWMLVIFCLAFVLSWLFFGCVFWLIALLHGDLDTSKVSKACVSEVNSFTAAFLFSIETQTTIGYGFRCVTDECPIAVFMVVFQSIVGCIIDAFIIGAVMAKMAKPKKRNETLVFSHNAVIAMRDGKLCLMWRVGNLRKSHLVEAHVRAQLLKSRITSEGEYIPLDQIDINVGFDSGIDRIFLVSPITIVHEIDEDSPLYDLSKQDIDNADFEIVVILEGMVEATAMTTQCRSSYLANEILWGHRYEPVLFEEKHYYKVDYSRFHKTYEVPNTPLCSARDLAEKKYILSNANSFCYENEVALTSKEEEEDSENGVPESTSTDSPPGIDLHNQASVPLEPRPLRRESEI
KCNQ1 block: blocks the human KCNQ1 potassium channel. P51787. CHO-K1 KCNQ1, FluxOR thallium flux fluorescence; hits give high values. B-score at 10 µM. 1.3% of 310,000 active;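 active = compounds whose thallium flux B-score, printed positive for inhibition, exceeds three library SD while starting fluorescence stays within three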;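 also: channel opened by potassium depolarization with thallium stimulus after 20 min compound exposure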
KCNK3 inh: human KCNK3 channel inhibition, primary screen. O14649. CHO-KCNK3 thallium flux, FluxOR fluorescence; hits give low values. B-score at 10 µM. 0.84% of 340,000 active. AID 602410;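 active = B-score under library mean minus 4 SD, starting fluorescence ratio at most library mean plus 5 SD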;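 also: more negative B-score means stronger inhibition of thallium flux through KCNK3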
KCNK9 block: blocks the human KCNK9 two-pore domain potassium channel. Q9NPC2. HEK293 KCNK9, FluxOR thallium flux fluorescence; hits give low values. B-score at 10 µM. 1.2% of 310,000 active. AID 488922;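 active = ratio B-score over 3 SD below the library mean, with starting fluorescence within 5 SD of its mean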;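 also: negative B-score means less thallium flux so channel inhibition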
hERG protect: shields human hERG channel from block by proarrhythmic agents; 0.51% of 310,000 active; activation (rescue from dofetilide block), less the hit threshold, % at 10 µM; CHO-hERG, FluxOR thallium flux, dofetilide IC70 present; Q12809;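 active = activation above the mean of controls blocked by dofetilide plus 5 SD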;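 also: thallium influx through hERG after potassium depolarization seen as dye fluorescence rise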
KCNQ1 act: human KCNQ1 channel potentiation or activation; P51787; CHO-K1 KCNQ1, thallium flux FluxOR fluorescence; hits give high values; B-score at 10 µM; 0.35% of 310,000 active; AID 2648;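 active = fluorescence ratio B-score, a plate-corrected score, at least three library SD, with initial intensity B-score within 5 SD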
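Assay system: stable KCNQ1 CHO-K1 line; medium: assay buffer, equal DMSO in all wells; timing: 90 min dye loading and 20 min compound exposure, both at room temperature; technique: kinetic FluxOR thallium fluorescence, 10-s 1-Hz baseline, 110-s post-stimulus read; read-out basis: B score of baseline-normalized fluorescence ratio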
The depositor's hits bear a star; i = inactive; . = not tested or not shown.

SMILES	Kir21 block	KCNQ1 block	KCNK3 inh	KCNK9 block	hERG protect	KCNQ1 act
CC(=O)c1ccc(N2CCN(CC(=O)Nc3ccc4c(c3)OCCO4)CC2)cc1	-0.22	i	i	i	-7	i
CCCCN(CC)C(=O)c1cc2cc3ccc(OC)cc3nc2o1	3	i	i	-6.7*	-10	i
Cc1c(C(=O)OCC(=O)N2CC(=O)Nc3ccccc32)oc2ccc(Br)cc12	0.21	i	i	i	7.2*	i
COc1cccc(N(C(=O)Cn2nnc(-c3ccc(C)o3)n2)C(C(=O)NC(C)(C)C)c2cccs2)c1 (centres undefined)	0.66	i	i	i	6.4*	i
CC(NC(=O)C1CCCC1)c1ccc(Br)cc1 (centres undefined)	2.4	i	i	i	5.5*	i
COc1ccc(NC(=O)CN(C)C(=O)c2cc3c(s2)CCC(C)C3)cc1 (centres undefined)	-1.5	i	i	i	-13	i
COc1ccc(/C=C2\SC(=O)N(CCNC(=O)C3=COCCO3)C2=O)cc1	0.18	i	i	i	-15	i
COc1ccc(Nc2sc(C(=O)c3ccc(Cl)cc3)c(N)c2C(=O)Nc2ccccc2OC)cc1	-0.12	i	i	i	-6	i
COc1cc(Cl)c(C)cc1NC(C)C(=O)Nc1cc(C(F)(F)F)ccc1N1CCOCC1 (centres undefined)	-0.67	i	i	i	-15	i
Cn1nc(-c2ccc(Cl)cc2)nc2c(=O)n(C)c(=O)nc1-2	-1	i	.	i	-7	9*
CC(NC(=O)COC(=O)c1cc(NS(=O)(=O)c2ccc(Cl)c([N+](=O)[O-])c2)ccc1O)C1CC2CCC1C2 (centres undefined)	-1.4	11*	i	i	-13	i
CN(C)CCCN1c2ccccc2CCc2ccc(Cl)cc21	-6.2*	i	i	i	-9	i
O=C(NCCc1ccc(F)cc1)c1cc2ccccc2oc1=O	0	i	i	i	-5	i
O=C(CCn1c(=O)c2sccc2n(CC(=O)OCc2ccccc2)c1=O)NCc1ccccc1	1.6	i	i	i	5.2*	i
Cc1ccc(S(=O)(=O)N2CCOCC2)cc1NC(=O)CNC(C)c1ccccc1 (centres undefined)	.	.	i	.	.	.
CCc1ccc(C(=O)Cc2cc3cccc(OC)c3oc2=O)cc1	1.7	i	i	i	-4	i
O=C(Oc1c(Br)cc([N+](=O)[O-])cc1Br)c1cccnc1	0.89	7*	i	i	-13	i
COC(=O)Cn1cnc2c(nnn2-c2ccc(OC)cc2)c1=O	1.4	i	i	i	-8	i
O=C(NC(=S)Nc1ccccc1N1CCCCC1)c1ccc(-c2cccc([N+](=O)[O-])c2)o1	0.59	i	i	i	-9	i
CCN(CC)c1ccc(/C=C(\C#N)c2ccccn2)cc1	-3.6	6*	-11*	i	-18	i
CC(C)c1ccc(CNc2ccc([N+](=O)[O-])cn2)cc1	-1.6	7*	i	i	-11	i
Cc1cccc(C(=O)OC(C)CN2C(C)CCCC2C)c1 (centres undefined)	-0.25	i	i	i	-7	i
CC(C)NC(=O)/C(C#N)=C\c1ccc(N(C)C)o1	-3.7	i	i	-7*	-21	i
Cc1c(-c2ccccc2)sc2nc[nH]c(=S)c12	0.39	i	i	i	30*	91*
Cc1ccc(Nc2nnc(SCC(=O)NC3CC3)s2)cc1	.	.	i	.	.	.
SMILES	Kir21 block	KCNQ1 block	KCNK3 inh	KCNK9 block	hERG protect	KCNQ1 act
COc1ccc(-c2noc(CCC(=O)NCC3CCCO3)n2)cc1 (centres undefined)	0.97	i	i	i	-3	i
Cc1ccc(NCC(=O)Nc2ccc(Br)cc2)cc1C	0.12	i	i	i	-5	i
CC(=O)/C(=N/Nc1ccccc1[N+](=O)[O-])N1CCCc2ccccc21	-0.7	7*	i	-7.1*	-8	i
Cc1cc(N2CCN(c3ccccc3Cl)CC2)n2cc(-c3ccccc3)nc2n1	1.9	i	i	-12*	-18	i
Cc1ccc(-c2cc(C(=O)Nc3ccncc3)c3ccccc3n2)cc1	-2.6	i	i	i	-7	i
O=C(CSc1nnc(-c2cccnc2)n1Cc1ccco1)c1ccc(Br)cc1	-5.9*	i	i	i	-22	i
O=C(C1=C[C@@H](c2ccc(Br)cc2)C[C@@H](OCc2ccc(CO)cc2)O1)N1CCN(Cc2ccccc2)CC1	-0.56	i	i	i	-10	i
Cc1cc(C)c(OCC(=O)Nc2cccc(NC(=O)c3ccco3)c2)c(Br)c1	-0.15	i	i	-7.9*	-10	i
COc1ccc(NC(=O)c2ccc3ccccc3n2)cc1S(=O)(=O)Nc1ccccc1Cl	0.45	i	i	i	-11	i
Cc1ccc(Cn2c(=N)n(CC(O)c3ccco3)c3ccccc32)cc1 (centres undefined)	-5*	i	i	i	-7	i
CN1CCN(c2nc(-c3ccccc3)c3cc(Cl)ccc3n2)CC1	-9.6*	i	i	i	-20	i
CCCn1ncc(CN2CCCC(C(=O)c3cccc(OC(C)C)c3)C2)c1C (centres undefined)	-1.2	i	i	i	-9	i
Cc1nnc(SCC(=O)Nc2ccc(S(=O)(=O)N3CCCC3)cc2)n1N	-0.13	i	i	i	36*	i
O=C(CSc1nnc(-c2cccnc2)n1Cc1ccco1)c1ccc2ccccc2c1	0.75	i	i	i	-4	i
CCn1c(O)c(N=NC2=NC(=O)CS2)c2ccccc21	0.04	i	i	i	9.1*	i
CCOc1cc(CNc2ccc(O)cc2)ccc1OCc1ccc(Cl)cc1Cl	2.2	i	i	i	-2	i
CCCn1c(=N)n(CC(O)c2ccc(C)cc2)c2ccccc21 (centres undefined)	-6*	i	i	i	-14	i
CSc1nn2cc(CCN3CCOCC3)c(-c3ccc(F)cc3)nc2c1C#N	1.8	i	i	i	-5	i
N#CC(c1ccc(Cl)cc1)c1ccc2c(C(F)(F)F)cc(C(F)(F)F)nc2n1 (centres undefined)	-2.1	i	i	i	-4	60*
COc1ccc(C)cc1NC(=O)CN1CCCN(S(=O)(=O)c2ccc(Br)cc2)CC1	0.65	i	i	i	-3	i
Cc1cc(C)c2[nH]c(=O)c(CN(Cc3ccc4c(c3)OCO4)Cc3nnnn3C3CCCC3)cc2c1	0.89	i	i	-13*	-14	i
Cc1c(N(C)S(=O)(=O)c2ccc(Cl)c(C(=O)NCC(C)(C)N3CCOCC3)c2)c(=O)n(-c2ccccc2)n1C	.	.	i	.	.	.
CC(CC1C(C#N)=C(N)SC(N)=C1C#N)c1ccccc1 (centres undefined)	0.5	7*	i	i	-9	i

High-throughput results deposited in PubChem BioAssay by Johns Hopkins Ion Channel Center.
